Test results reported in ChEMBL document CHEMBL5329152, “Synthesis and anti-hepatocellular carcinoma evaluation of salicylic acid-modified indole trimethoxy flavonoid derivatives” (RSC Med Chem, 2023).
Calls of active or inactive are those of the source. The rule behind the calls is not given here.

Legend:
SMMC-7721 [1] = test: Induction of cell cycle distribution in human SMMC-7721 cells assessed as accumulation of cells in G1 phase at 1.5 uM incubated for 48 hrs by PI staining based flow cytometric analysis relative to control; format: functional
In short: (§1)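 Seeding was 1×10^4 cells per well in 6-well plates with 24 h preculture, then 48 h exposure at 0, 1.5, 3 or 6 μM. Trypsinized cells were PBS-washed and fixed overnight in cold 70% ethanol. RNase A treatment ran 30 min at 37 °C, then PI 30 min in the dark at 4 °C. Flow cytometry at 488 nm; n = 3.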

SMMC-7721 [2] = test: Induction of apoptosis in human SMMC-7721 cells assessed as late apoptotic cells at 6 uM incubated for 48 hrs by AnnexinV-FITC/PI staining based flow cytometry (Rvb =3.17 %); format: functional
SMMC-7721 [3] = test: Induction of apoptosis in human SMMC-7721 cells assessed as early apoptotic cells at 3 uM incubated for 48 hrs by AnnexinV-FITC/PI staining based flow cytometry (Rvb =0.739 %); format: functional
SMMC-7721 [4] = test: Induction of cell cycle distribution in human SMMC-7721 cells assessed as accumulation of cells in G1 phase at 3 uM incubated for 48 hrs by PI staining based flow cytometric analysis relative to control; format: functional; in short: as §1
SMMC-7721 [5] = test: Inhibition of glycolysis in human SMMC-7721 cells assessed as decrease in lactic acid production at 1.5 to 6 uM incubated for 48 hrs; format: functional, cell-based; details: dose 1.5-6 µM
In short: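 Cells seeded at 1×10^3 per well in 6-well plates and grown 24 h, then treated 48 h at 0, 1.5, 3 or 6 μM. Cell-free medium mixed with enzyme working solution and developer, held 10 min at 37 °C, then stopped. Absorbance read at 530 nm. Lactate derived against a standard, corrected for blank and sample dilution.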

Tubulin (Homo sapiens) [6] = molecular target: T1, Tubulin (Homo sapiens) (UniProt P68371+Q9H4B7+P0DPH7+P68366+Q13509+Q71U36+P04350+Q3ZCM7+P07437+P68363+Q9BQE3+Q6PEY2+Q13885+Q9BVA1+Q9BUF5); test: Inhibition of tubulin in human SMMC-7721 cells assessed as ruptured nucleus at 6 uM incubated for 48 hrs by immunofluorescence assay; format: cell-based
In short: (§2)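 Cells grown on coverslips in 6-well plates were exposed for 48 h at 0, 1.5, 3 or 6 μM. Fixed in 4% paraformaldehyde and blocked with BSA. Probed in turn with primary antibody, Cy3-labelled goat anti-mouse IgG and DAPI. Imaged by laser scanning confocal microscopy.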

SMMC-7721 [7] = test: Induction of apoptosis in human SMMC-7721 cells assessed as late apoptotic cells at 1.5 uM incubated for 48 hrs by AnnexinV-FITC/PI staining based flow cytometry (Rvb =3.17 %); format: functional
Tubulin (Homo sapiens) [8] = molecular target: T1, Tubulin (Homo sapiens); test: Inhibition of tubulin in human SMMC-7721 cells assessed as denaturated nuclei at 1.5 to 6 uM incubated for 48 hrs by immunofluorescence assay; format: cell-based; details: dose 1.5-6 µM; in short: as §2
SMMC-7721 [9] = test: Induction of cell cycle distribution in human SMMC-7721 cells assessed as accumulation of cells in S phase at 3 uM incubated for 48 hrs by PI staining based flow cytometric analysis relative to control; format: functional; in short: as §1
SMMC-7721 [10] = test: Induction of apoptosis in human SMMC-7721 cells assessed as early apoptotic cells at 6 uM incubated for 48 hrs by AnnexinV-FITC/PI staining based flow cytometry (Rvb =0.739 %); format: functional
SMMC-7721 [11] = test: Inhibition of colony formation in human SMMC-7721 cells assessed as decrease in number of living cells incubated after 10 days by crystal violet based assay; format: functional, cell-based; details: dose 1.5-6 µM, time 10.0 day
In short: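 Seeded at 1.5×10^3 cells per well in 6-well plates and grown 24 h. Given drug at 0, 1.5, 3 or 6 μM for 10 days, with medium renewed every 48 h. On day 11 washed with PBS, fixed 15 min in 4% paraformaldehyde, stained 15 min with 0.1% crystal violet, then dried and photographed.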

SMMC-7721 [12] = test: Inhibition of glycolysis in human SMMC-7721 cells assessed as decrease in PKM2 protein expression level at 1.5 to 6 uM by western blotting analysis; format: functional, cell-based; details: dose 1.5-6 µM
In short: (§3)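 Cells treated at 0, 1.5, 3 or 6 μM, lysed in RIPA, and protein measured by BCA. Semi-dry transfer to PVDF, then blocking 2 h in 5% nonfat milk at room temperature. Primary antibody overnight at 4 °C, secondary at room temperature. Chemiluminescence imaging with grayscale densitometry; n = 3.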

SMMC-7721 [13] = test: Inhibition of glycolysis in human SMMC-7721 cells assessed as decrease in PFKM protein expression level at 1.5 to 6 uM by western blotting analysis; format: functional, cell-based; details: dose 1.5-6 µM; in short: as §3
Tubulin (Homo sapiens) [14] = molecular target: T1, Tubulin (Homo sapiens); test: Inhibition of tubulin in human SMMC-7721 cells assessed as blurred and disappearance of microtubules at 1.5 to 6 uM incubated for 48 hrs by immunofluorescence assay; format: cell-based; details: dose 1.5-6 µM; in short: as §2
Tubulin (Homo sapiens) [15] = molecular target: T1, Tubulin (Homo sapiens); test: Inhibition of tubulin in human SMMC-7721 cells assessed as disappearance of tubulin network structure at 6 uM incubated for 48 hrs by immunofluorescence assay; format: cell-based; in short: as §2

COc1cc(C)ccc1C(=O)n1cc(-c2cc(=O)c3c(OC)c(OC)c(OC)cc3o2)c2ccccc21
Activity (SMMC-7721 [1]): 60.32% | Activity (SMMC-7721 [2]): 12.7% | Activity (SMMC-7721 [3]): 6.57% | Activity (SMMC-7721 [4]): 63.29% | inhibition (SMMC-7721 [5]): Active | inhibition (Tubulin (Homo sapiens) [6]): Active | Activity (SMMC-7721 [7]): 5.97% | inhibition (Tubulin (Homo sapiens) [8]): Active | Activity (SMMC-7721 [9]): 14.69% | Activity (SMMC-7721 [10]): 11.6% | inhibition (SMMC-7721 [11]): Dose-Dependent Effect | inhibition (SMMC-7721 [12]): Active | inhibition (SMMC-7721 [13]): Active | Activity (Tubulin (Homo sapiens) [14]): Active | inhibition (Tubulin (Homo sapiens) [15]): Active
